Published values from different studies.
PRKD3: Serine/threonine-protein kinase D3 (PRKD3, Homo sapiens, UniProt O94806)
CDK2: Cyclin-dependent kinase 2 (CDK2, Homo sapiens, UniProt P24941)

Compound | target | assay | test system | conditions | quantity | value
C1=C/COCc2cc(ccc2OCCN2CCCC2)Nc2nccc(n2)-c2cccc(c2)COC/1 | PRKD3 | binding | – | 0.1 µM | remaining binding | 89%
Cc1cc(S(=O)(=O)NCCO[C@H]2CC[C@H](CN3CCC(c4ccc5c(c4F)n(C)c(=O)n5C4CCC(=O)NC4=O)CC3)CC2)ccc1Nc1ncc(C(F)(F)F)c([C@H]2CC[C@@](C)(O)CC2)n1 (some centres unmarked) | CDK2 | protein level, degrader, western blot | MKN-1 | – | Dmax | 86%
NC/C(=C\F)COc1cccc(Cn2c(=S)[nH]c(=O)c3[nH]cnc32)c1 | Alpha-1A adrenergic receptor (Adra1a, Rattus norvegicus, UniProt P43140) | ligand displacement, radioligand | – | 10 µM | inhibition | < 50%
CCCCC(=O)Nc1ccc(-c2ccc3ncn(CCC)c(=O)c3c2)cn1 | Serine/threonine-protein kinase TNNI3K (TNNI3K, Homo sapiens, UniProt Q59H18) | binding, competition with immobilised ligand | – | 0.5 µM | remaining binding | 91%
C[C@H]1CN(CC2CCN(c3ccc(C4CCC(=O)NC4=O)cc3F)CC2)CC[C@H]1NS(=O)(=O)c1ccc(Nc2ncc(C(F)(F)F)c(N3CCC[C@](C)(O)C3)n2)c(F)c1 (some centres unmarked) | CDK2 | protein level, degrader, western blot | TOV21G | – | Dmax | 93%
C#Cc1cc(-c2cc(Nc3nc(N[C@@H](C)c4ccc(F)cn4)ncc3Cl)n[nH]2)ccc1C=O | PRKD3 | enzyme activity, inhibitor | – | 0.2 µM | inhibition | 4.02%
Cc1cc(=O)oc2cc(NC(=O)[C@H](CCCN=C(N)N)NC(=O)[C@H](CCCN=C(N)N)NC(=O)OCc3ccccc3)ccc12 | Cathepsin B (CTSB, Homo sapiens, UniProt P07858) | enzyme activity, substrate, fluorescence | – | pH 7.5 | Km | 468 µM
Cc1cc(O)c(-c2ccc([C@@H](C)CN(C)C)cc2)c2c1[nH]c(=O)c1sccc12 | Mitogen-activated protein kinase 6 (MAPK6, Homo sapiens, UniProt Q16659) | enzyme activity, inhibitor | – | 0.1 µM | inhibition | 2.75%
